PGC1a acetyl inh = inhibitors of PGC1a acetylation signal, primary screen, cell-based, U2OS, AlphaScreen, inhibitor mode; AlphaScreen anti-acetyl-lysine; with virally co-expressed GCN5 acetyltransferase; inhibition, % at 15.6 µM; 0.17% of 350,000 active; AID 651687, 2012;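 active = every replicate shows inhibition of at least 40%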;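 note: 0% = neutral control wells and 100% = positive control wells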
HIV Env fusion = inhibitors of HIV-1 Env-driven cell-cell fusion, primary screen, HeLa-JRFL effector, CEM21 target cells, luciferase; 1.1% of 360,000 active; inhibition, % at 12.3 µM;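 active = mean replicate inhibition score of at least 50 and every replicate individually at or above 50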;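 note: 0% = plate neutral controls and 100% = maraviroc near 300 nM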
FGF22 binding = binders of human FGF22 protein, primary screen, FGF22 synaptogenesis inhibitor project, biophysical, thermal shift, single point | Fibroblast growth factor 22 (Homo sapiens), Q9HCT0 | 1.5% of 340,000 active | recombinant FGF22 thermal shift, SYPRO orange fluorescence; percent of sucrose octasulfate shift, DMSO zero | activity (Tm shift, normalised), % at 9.99 µM | AID 651658, 2012;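 active = mean Tm shift, scaled 0 neutral to 100 positive control, at about 1.3% or above, every replicate too, limit read from the data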
Target sequence (Q9HCT0 whole entry, looked up): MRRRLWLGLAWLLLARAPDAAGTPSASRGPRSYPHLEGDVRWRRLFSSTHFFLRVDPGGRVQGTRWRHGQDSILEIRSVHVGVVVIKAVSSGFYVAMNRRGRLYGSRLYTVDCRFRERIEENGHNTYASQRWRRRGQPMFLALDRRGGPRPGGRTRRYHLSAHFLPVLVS
FN deposition inh = inhibitors of fibronectin matrix deposition, primary screen, AH1F cells, Alexa488-fibronectin fluorescence, plate reader | 0.086% of 350,000 active | inhibition, % at 12.6 µM | AH1F fibroblasts, overnight | AID 743247, 2014;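 active = mean inhibition across replicates of 30% or more, regardless of how many single replicates reach that level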;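 note: positive control wells lacked labelled fibronectin entirely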
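test system = AH1F fibroblasts assembling fluorescent fibronectin matrix | quantity = 10000 AH1F cells per well | buffer or medium = DMEM plus 2% serum, read in PBS | doses = single dose, pinned | incubation = 1 h cell attachment, overnight exposure to compound and label | detection = fluorescence at 485 nm excitation, 525 nm emission | read-out basis = inhibition from reduced deposited-fibronectin fluorescence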
PAX8 reporter = inhibitors of PAX8-driven TPO luciferase reporter, primary screen, RMG-I cells, single concentration; SteadyGlo, 24 h; inhibition, % at 12.6 µM; 1.2% of 360,000 active;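 active = mean replicate inhibition at least 60% with every replicate also reaching 60%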;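 note: luciferase light reporting Pax8 driven TPO promoter activity; plate controls were median of neutral control wells for no effect and mitoxantrone controls for full effect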
EWS-Fli block = EWS/Fli-driven NR0B1 reporter inhibitors, primary screen, A673 cells, NR0B1 luciferase, luminescence, MLPCN library; 0.67% of 350,000 active; inhibition, % at 12.6 µM; viability-normalised;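 active = mean inhibition of at least 50% after viability correction, with every replicate also passing that limit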;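 note: firefly luciferase signal divided by Alamar Blue viability fluorescence both relative to DMSO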
Active calls of the source: *; x = no result shown; ! = repeats disagree; [ ] = dose if it differs, or a comment. An excerpt weighted towards active compounds, which were near 3.1% of everything screened.

SMILES | PGC1a acetyl inh | HIV Env fusion | FGF22 binding | FN deposition inh | PAX8 reporter | EWS-Fli block
COc1ccc(NC(=O)CCS(=O)(=O)c2ccc(Cl)cc2)cc1 | -5 | 5 | 0 | 4 | -6 | -8
CN(C)c1cccc2c(S(=O)(=O)NCC3CCN(C(=O)C(=O)c4cc5ccccc5o4)CC3)cccc12 | x | 11 | 0 | 14 | 62* | 10
Cc1c(NC(=O)COC(=O)C23CC4CC(CC(O)(C4)C2)C3)c(=O)n(-c2ccccc2)n1C | x | 20 | 44* | -3 | -42 | 4
COc1cc(N2N=C(c3ccccc3)CC2c2ccccc2)c(C=O)cc1C=O (centres undefined) | -9 | -10 | 0 | -4 | 6 | 7
C[C@H](CO)N1C[C@H](C)[C@@H](CN(C)C(=O)c2ccncc2)OCCCC[C@H](C)Oc2ccc(NC(=O)Cc3ccccc3)cc2C1=O | -7 | 2[16.7 µM] | 0 | -1 | 0 | 5
Cc1cccc(-n2ncc3c(N4CCCC4)ncnc32)c1 | -8 | -192 | x | -6 | x | x
CCCNC(=O)N1CC2(CN(C(=O)C3CCCCC3)C2)c2c([nH]c3cc(OC)ccc23)[C@H]1CO | x | x | 0 | x | -6 | -1
CO[C@@H]1CN(C)C(=O)c2ccc(NC(C)=O)cc2OC[C@H](C)N(Cc2ccncc2)C[C@@H]1C | 7 | x | 0 | -48 | x | 1
COc1ccc(NC(=O)Nc2ccc3c(c2)C(=O)N([C@H](C)CO)C[C@H](C)[C@H](CN(C)Cc2ccc(Cl)c(Cl)c2)OCCCC[C@H](C)O3)cc1 | -12 | 91*[16.7 µM] | 0 | x | 31 | 1
Cc1cccc(NC(=O)c2onc3c2CCCC3)n1 | 6 | x | 0 | 6 | 31 | 71*
COc1ccc(CNC(=O)C2CC(O)CN2C(=O)Nc2ccccc2)cc1 (centres undefined) | 7 | 5 | 0 | -7 | 2 | 15
Cc1ccccc1Cn1nc(C)c(NC(=O)c2noc3c2CC(C(C)(C)C)CC3)c1C (centres undefined) | 9 | 56* | x | 1 | x | x
O=C(NC1CCCC1)N[C@H]1CC[C@H](CC(=O)N2CCOCC2)O[C@H]1CO | 8 | -3[16.7 µM] | 0 | x | 5 | 6
C[C@@H]1CN([C@H](C)CO)C(=O)c2cc(NS(=O)(=O)c3ccc(Cl)cc3)ccc2O[C@@H](C)CCCCO[C@H]1CN(C)C(=O)Nc1ccccc1 | -21 | -30[16.7 µM] | 0 | -4 | 41 | -2
COc1ccc(NC(=O)N(C)C[C@H]2Oc3ccc(NS(C)(=O)=O)cc3C(=O)N([C@@H](C)CO)C[C@H]2C)cc1 | -2 | x | 0 | -4 | x | -7
CCN(CC)S(=O)(=O)c1ccc(Oc2ccc(S(=O)(=O)N(CC)CC)cc2)cc1 | x | 62* | x | -4 | x | x
C[C@H]1CCCCO[C@@H](CN(C)Cc2ccc(C(F)(F)F)cc2)[C@@H](C)CN([C@@H](C)CO)C(=O)c2cc(NC(=O)NC3CCCCC3)ccc2O1 | 0 | 41[16.7 µM] | 0 | x | 52 | -4
COC(=O)[C@]12C[C@H](CC(=O)NCCc3ccccc3OC)C(=O)N(CCC3=CCCCC3)C1=C[C@H](C(C)(C)C)O[C@@H]2C | x | 61* | 0 | 8 | 19 | 9
CC1CCCC(C)N1C(=C(Cl)Cl)C(=C1SCCS1)[N+](=O)[O-] (centres undefined) | -22 | 23 | 43* | 10 | 24 | 9
Cc1nn(C)cc1NC(=O)C[C@@H]1CC[C@H]2[C@@H](COc3ccc(NC(=O)C(C)C)cc3C(=O)N2C)O1 | 0 | -19[16.7 µM] | -1 | 3 | 54 | 7
Cc1ccc(SCC(=O)Nc2cc([N+](=O)[O-])ccc2O)cc1 | -15 | -15 | 43* | x | -33 | -8
C[C@@H]1CCCCO[C@@H](CN(C)S(=O)(=O)c2ccccc2)[C@H](C)CN([C@@H](C)CO)C(=O)c2cc(NC(=O)Nc3ccccc3)ccc2O1 | -4 | 17[16.7 µM] | 2.0* | -5 | 13 | 6
CCC(C)(C)c1ccc(OCCCC[n+]2ccc(C)cc2)c(C(C)(C)CC)c1 | x | 127* | x | 1 | 85* | x
CCOC(=O)CSc1ncnc2c(C(=O)OCC)c3n(c12)CCC3 | x | -4 | 43* | -1 | -1 | -12
C[C@H](CO)N1C[C@H](C)[C@H](CN(C)S(=O)(=O)c2cccs2)OCCCC[C@H](C)Oc2ccc(NC(=O)NC3CCCCC3)cc2C1=O | 3 | -5[16.7 µM] | 0 | x | 104* | 14
CC(C)NC(=O)Nc1ccc2c(c1)C(=O)N([C@H](C)CO)C[C@H](C)[C@H](CN(C)S(=O)(=O)c1cn(C)cn1)O2 | 0 | -30[16.7 µM] | 0 | 6 | x | 4
COc1ccc(S(=O)(=O)N(C)C[C@H]2Oc3ccc(NC(=O)Nc4ccc(F)cc4)cc3C(=O)N([C@@H](C)CO)C[C@H]2C)cc1 | 3 | x | 0 | x | x | 3
O=C(C[C@H]1C[C@@H]2c3cc(NC(=O)Nc4ccc(C(F)(F)F)cc4)ccc3O[C@@H]2[C@@H](CO)O1)NCc1ccc(Cl)cc1 | -8 | 11[16.7 µM] | 0 | x | 89* | 21

Screens: PubChem, Broad Institute
